Activity calls are given as the source filed them. The calls are words filed in the database; no cut-off is given here.
Key:
Mus musculus [1] = experiment: Spontaneous motor activity in ICR mouse at 50 mg/kg, po; assay type: functional, organism-based; set-up: dose 50 mg/kg
Procedure, shortened: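 Locomotion of male ICR mice measured 1 h after day-5 oral dose (0.3% CMCNa suspension, daily for 5 days) with an automated activity meter in an open field (35 cm diameter); 3 min adaptation, then counts over 6 min; n=10; means ± SEM compared with vehicle by ANOVA/Dunnett.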

Mus musculus [2] = experiment: Antidepressant activity in ICR mouse assessed as reduction of immobility time at 50 mg/kg, po after 5 days by tail suspension test; assay type: functional; set-up: scale not given: the % may be the effect or the level left
Procedure, shortened: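 Male ICR mice (18-22 g); compounds in 0.3% CMCNa dosed orally daily for 5 days, fluoxetine (10 mg/kg) once on day 5, vehicle group 5 days. One hour after day-5 dose, mouse hung by tail from lever 30 cm high for 6 min; immobility in later 4 min recorded by observer; n=10; one-way ANOVA then Dunnett's t-test.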

Mus musculus [3] = experiment: Antidepressant activity in ICR mouse assessed as reduction of immobility time at 50 mg/kg, po after 5 days by forced swimming test; assay type: functional; set-up: scale not given: the % may be the effect or the level left
Procedure, shortened: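 Male ICR mice (18-22 g), housed a week on 12:12 h light-dark cycle; saponins suspended in 0.3% CMCNa, given orally once daily for 5 days; vehicle controls 5 days, fluoxetine (10 mg/kg) once on day 5. 1 h after last dose, mouse placed in water (24 °C, 10 cm deep) 6 min; immobility scored over final 4 min by blinded observer; n=10; means ± SEM, ANOVA/Dunnett.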

| SMILES | Activity (Mus musculus [1]) | Activity (Mus musculus [2]) [%] | Activity (Mus musculus [3]) [%] |
| --- | --- | --- | --- |
| CC(C)=C[C@@H]1CO[C@]23C[C@@]4(CO2)[C@@H](CC[C@@H]2[C@@]5(C)CC[C@H](O[C@H]6OC[C@H](O)[C@H](O[C@H]7O[C@H](CO)[C@H](O)[C@H](O)[C@H]7O)[C@H]6O[C@@H]6O[C@@H](CO)[C@H](O)[C@H]6O)C(C)(C)[C@@H]5CC[C@]24C)[C@H]3[C@@]1(C)O [BACOPASAPONSIN C] | inactive | 47 | 63 |
| CC(C)=C[C@@H]1CO[C@]23C[C@@]4(CO2)[C@@H](CC[C@@H]2[C@@]5(C)CC[C@H](O[C@H]6OC[C@H](O)[C@H](O[C@H]7O[C@H](COS(=O)(=O)O)[C@@H](O)[C@H](O)[C@H]7O)[C@H]6O[C@@H]6O[C@@H](CO)[C@H](O)[C@H]6O)C(C)(C)[C@@H]5CC[C@]24C)[C@H]3[C@@]1(C)O [BACOPASIDE I] | inactive | 61 | 75 |
| CC(C)=CC1C[C@](C)(O)[C@@H]2[C@@H]3CC[C@@H]4[C@@]5(C)CC[C@H](O[C@@H]6OC[C@H](O)[C@H](O[C@@H]7O[C@H](CO)[C@@H](O)[C@H](O)[C@H]7O)[C@H]6O[C@@H]6O[C@@H](CO)[C@H](O)[C@H]6O)C(C)(C)[C@@H]5CC[C@@]4(C)[C@]34CO[C@@]2(C4)O1 (some centres undefined) [BACOPASIDE VII] | inactive | 8 | 20 |

Reference: ChEMBL document CHEMBL1142117, “Triterpene saponins from Bacopa monnieri and their antidepressant effects in two mice models” (2007)
